# SR-BI DiI-HDL act: activators of SR-BI mediated HDL lipid uptake | CHO ldlA[mSR-BI] cells, DiI-HDL uptake fluorescence, 3 h; 100 = double the neutral-control signal | activation, % at 12.5 µM | AID 504775 | hit rate 0.096% among 320,000;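 active = mean replicate activation of at least 60% and every replicate at or above 60%; inconclusive = mean or all-replicate condition met, but not both; inactive = mean below 60% and not all replicates reaching 60%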;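 note: 0% = median plate neutral-control signal and 100% = twice that signal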
#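 Assay system: CHO ldlA[mSR-BI] cells, LDL receptor-null, SR-BI overexpressing; medium: Ham's F12 with 0.5% BSA, HEPES 25 mM, pH 7.4; also added: DiI-HDL 10 µg/mL; timing: 3 h uptake period with compound, 37 °C; signal: DiI fluorescence, bottom read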
# AHR act: activators of human aryl hydrocarbon receptor; AHR-responsive luciferase reporter cells, luminescence; activation, % at 5 µM; hit rate 2.5% among 320,000; AID 2796; in the data active = activation above about 47%;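 note: 0% = vehicle wells and 100% = reference agonist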
# JMJD2C inh: inhibitors of human GASC-1 (JMJD2C) demethylase; AID 2099; GST-JMJD2C(1-420) H3K9me3 demethylation, DELFIA europium; hit rate 0.069% among 330,000; inhibition, % at 2.35 µM; Q9H3R0;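 active = more than half of a compound's replicate wells show inhibition beyond 50%, single wells judged on their own value; inconclusive = some, but no more than half, of replicates pass 50% inhibition; inactive = no replicate passes 50% inhibition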;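 note: signal counts dimethyl H3K9 product captured on neutravidin plate; 0% = median of DMSO wells and 100% = 0.3 times that DMSO median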
# GAA850 FXN act: increases GAA850 frataxin promoter reporter activity; activation, % at 6 µM; HEK293 lucGAA850 FXN promoter luciferase reporter, 24 h; percent of 10 µM SAHA response; hit rate 0.56% among 360,000;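 active = activation above the average of all compounds screened plus 3 SD, cutoff fixed separately per campaign, cut at about 7.5% in these data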;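 note: 0% = DMSO wells and 100% = 10 µM SAHA wells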
# SR-BI HDL uptake: blocks mouse SR-BI lipid uptake from DiI-HDL; Q61009; ldlA[mSR-BI] CHO cells, DiI-HDL uptake fluorescence, 3 h; inhibition, % at 12.5 µM; hit rate 0.96% among 320,000; AID 488896;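 active = mean replicate inhibition of at least 70% and a set share of replicates each scoring 70 or more; inconclusive = meets just one of the two criteria; inactive = fails both criteria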;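 note: 0% = median of neutral control wells and 100% = median of positive control wells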
# Target sequence (Q61009 whole entry, looked up): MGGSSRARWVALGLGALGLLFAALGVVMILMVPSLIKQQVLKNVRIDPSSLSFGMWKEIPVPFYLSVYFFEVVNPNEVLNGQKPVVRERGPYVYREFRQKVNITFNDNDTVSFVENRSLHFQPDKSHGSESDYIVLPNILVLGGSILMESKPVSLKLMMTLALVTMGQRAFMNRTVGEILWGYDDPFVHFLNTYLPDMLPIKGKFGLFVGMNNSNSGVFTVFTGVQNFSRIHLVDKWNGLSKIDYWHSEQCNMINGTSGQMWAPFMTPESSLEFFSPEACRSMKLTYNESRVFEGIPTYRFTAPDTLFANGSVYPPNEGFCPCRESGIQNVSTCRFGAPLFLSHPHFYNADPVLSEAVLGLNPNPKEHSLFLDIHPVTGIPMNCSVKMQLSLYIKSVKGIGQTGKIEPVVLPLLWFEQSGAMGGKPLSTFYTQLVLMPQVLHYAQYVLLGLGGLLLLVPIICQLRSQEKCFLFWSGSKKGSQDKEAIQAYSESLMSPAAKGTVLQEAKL
# DiI quencher: quenches DiI-HDL fluorescence, an SR-BI assay artifact; shares compounds with SR-BI HDL uptake; cell-free DiI-HDL fluorescence quenching, 30 min; AC50, µM (highest dose often 35 µM), without a hit: top-dose activity change, negative = quenching; hit rate 20% among 470;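 active = quenching, a falling signal, with AC50 below a set limit tied to the top valid dose, actives reach about 32 µM in these data; inconclusive = no clear call, values can overlap the other calls; inactive = rising signal, and the rest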
# The depositor's hits bear a star; i = inactive; u = inconclusive; x = no result shown; ! = not active in a repeat. An excerpt weighted towards active compounds, which were near 3.7% of everything screened.
SMILES,SR-BI DiI-HDL act,AHR act,JMJD2C inh,GAA850 FXN act,SR-BI HDL uptake,DiI quencher
O=C(N[C@@H]1C/C=C\C[C@@H](CC(=O)N(CCO)Cc2ccccc2)C(=O)NCCOC1=O)OCC1c2ccccc2-c2ccccc21,-78.0,0.1,-7.0,0.6,78.0*,-8.6%
C[C@H]1CC[C@]2(O[C@H](CCO)C[C@@H](O)[C@@H]2O)O1,29.2,1.1,2.2,0.9,-29.2,x
Cc1c(Cl)cccc1NC(=O)C(=O)NNC(=O)c1ccccc1F,13.7,-2.1,5.5,3.3,-13.7,x
O=C(c1ccc([N+](=O)[O-])cc1)N1CCOC12CCN(c1ncc(C(F)(F)F)cc1Cl)CC2,2.7,1.6,1.5,0.0,-2.7,-18.7%
c1ccc(COn2c(-c3ccccc3)nc3c2CCc2nonc2-3)cc1,-70.5,27.9,2.9,-0.5,u,0.8%
COc1cc(NC(=O)c2ccco2)c(OC)cc1NC(=O)Nc1ccc(Cl)cc1,-100.0,-3.4,-1.0,-0.3,100.0*,5.08µM*
COc1ccc(NC(=O)CN(C)C(=O)CCNC(=O)c2ccccc2OC)cc1,15.3,6.3,2.6,1.9,-15.3,x
C[C@@H]1COC(=O)[C@H](NC(=O)OCC2c3ccccc3-c3ccccc32)C/C=C\C[C@@H](CC(=O)N[C@@H](CO)Cc2ccccc2)C(=O)N1,-83.8,0.8,-2.4,-1.1,83.8*,-5.5%
COc1cccc(-c2csc(N3CCN(C(=S)Nc4cccc(C)c4)CC3)n2)c1,-90.1,12.9,-47.2,2.2,90.1*,-9.8%
CCC(C)n1ncn(-c2ccc(N3CCN(c4ccc(OCC5COC(Cn6cncn6)(c6ccc(Cl)cc6Cl)O5)cc4)CC3)cc2)c1=O (stereo not given),-83.0,-1.9,-24.8,2.3,83.0*!,-11.2%
O=C(CCS(=O)(=O)c1ccccc1)Nc1ccccc1F,7.0,-1.1,2.7,2.5,-7.0,x
O=C(C[C@@H]1C/C=C\C[C@H](NC(=O)OCC2c3ccccc3-c3ccccc32)C(=O)O[C@H](c2ccccc2)CNC1=O)NCCO,-36.1,2.8,4.2,0.7,36.1,-10.3%
O=C(/C=C/c1ccco1)Nc1cccc(NC(=O)/C=C/c2ccco2)n1,-8.4,19.8,22.6,3.5,8.4,-6.0%
CCOC(=O)C1=C(c2ccccc2)NC(=O)NC1c1cccc(OC)c1OC (stereo not given),x,-2.0,-4.8,1.0,x,x
COc1ccccc1Nc1nc(-c2sc(NC(=O)c3ccc([N+](=O)[O-])cc3)nc2C)cs1,x,18.6,14.1,x,x,x
CCc1nc(N2CCN(C(=S)NCCCOC)CC2)c2c3c(sc2n1)CCCC3,-88.1,0.6,-0.5,-0.8,88.1*,0.4%
COc1ccc2c(c1)-c1c(sn(-c3ccc(OC)c(OC)c3)c1=S)C(C)(C)N2,-107.9,15.3,-18.5,-1.2,107.8*,3.08µM*
COc1cc(C(=S)N2CCCC2)ccc1OC(=O)c1ccc(Cl)cc1[N+](=O)[O-],-111.6,3.4,14.1,-1.5,111.6*,-15.0%
CN(Cc1ccccc1N1CCCC1)C(=O)c1cc2cc(Cl)ccc2o1,-70.3,15.0,10.5,1.8,70.3*,-9.3%
CC(C)C(=O)N1CCc2cc(-c3csc(N)n3)ccc21,-78.8,3.3,2.8,0.8,78.8*,-14.6%
CCC(=O)N1CCc2cc(-c3csc(NC(=O)c4ccco4)n3)ccc21,-87.8,-5.5,-7.3,0.8,87.8*,-1.0%
CC1(C)CC(=O)c2cn3nc(C(F)(F)F)nc3nc2C1,3.4,-2.0,-14.1,-2.6,-3.4,x
CCC(=O)c1ccc(OCC(=O)OCC(=O)NCC2CCCO2)cc1 (stereo not given),10.1,-2.0,8.2,1.8,-10.1,x
CCOc1ccc(CCNC(=O)C2CC(=O)N(c3ccccc3OCC)C2)cc1OCC (stereo not given),-79.1,0.9,4.8,0.0,79.1*,-1.0%
O=C(NCCc1ccc(Cl)cc1)c1cc2ccccn2n1,8.0,0.3,-10.3,1.1,-8.0,x
SMILES,SR-BI DiI-HDL act,AHR act,JMJD2C inh,GAA850 FXN act,SR-BI HDL uptake,DiI quencher
CCOC(=O)C(=O)Nc1nc(-c2ccc3c(c2)CCN3C(=O)C2CC2)c(C)s1,-56.1,-7.5,-15.9,0.5,56.1,-10.9%
CC1Cc2ccccc2N1CC(=O)Nc1ccc(N2CCOCC2)cc1 (stereo not given),-83.1,13.6,7.3,-0.4,83.1*,-18.9%
COc1cc(NC(=O)c2cc(-c3ccccc3Cl)on2)cc(OC)c1OC,-82.7,-4.0,-3.8,-3.6,82.7*,-2.4%
COCCn1c(=NC(C)=O)sc2cc([N+](=O)[O-])ccc21,-8.3,2.6,-6.7,1.7,8.3,x
Cc1cc(N2CCN(C(=O)c3ccco3)CC2)n2ncc(-c3ccccc3)c2n1,-78.3,30.9,-12.4,3.8,78.3*,-9.5%
CN(C)S(=O)(=O)N1CCN(C(=O)N(c2ccccc2)c2ccccc2)CC1,-70.3,6.6,23.0,0.2,u,-1.9%
CC1CCC(NC(=O)c2cccc(S(=O)(=O)NCc3ccccc3)c2)CC1 (stereo not given),-20.8,5.5,-7.5,0.4,20.8,x
COC(=O)[C@]1(CC(C)C)N[C@H](c2ccc(-c3cccc(Cl)c3)cc2)[C@@H]2C(=O)N(C)C(=O)[C@@H]21,-74.4,8.0,u,-1.6,74.4*,-1.3%
COc1ccc2c(c1)CC(C1(O)C(=O)N(C)c3ccccc31)C2=O (stereo not given),-84.8,14.1,50.6*,1.1,84.8*,-4.7%
CCCCCCc1c(C)[nH]c2nc3ccccc3n2c1=O,26.5,1.7,1.6,0.8,-26.5,x
Cc1ccc(C2=N/C(=C\c3cccc(F)c3)C(=O)O2)cc1,44.9,-1.3,-34.5,1.0,-44.9,x
Cc1cc(C)c(C#N)c(SCc2c(F)cccc2[N+](=O)[O-])n1,-8.8,5.4,10.7,2.5,8.8,x
CCOc1ccccc1CN1CCCC(C(=O)Nc2cccc(-n3cccn3)c2)C1 (stereo not given),-7.5,9.9,-8.0,-7.5,7.5,x
COc1ccc(CCCC(=O)N/N=C/c2ccccc2OC)cc1,-16.9,11.8,2.3,1.0,16.9,x
O=C(COc1ccc2ccccc2c1)Nc1ccccc1C(=O)O,32.3,9.6,10.0,-0.6,-32.3,x
CCCCNC(=O)CSc1nc(N)c(C(=O)Nc2ccc(OC)cc2)s1,-32.9,25.1,-6.4,1.5,32.9,x

# Screens (PubChem BioAssay)
